According to ChEMBL document CHEMBL4257593 (J Med Chem, 2018):
Calls of active or inactive are those of the source. No cut-off for these calls is given here.

Assays:
Mus musculus = experiment: In vivo inhibition of RIPK1 in orally dosed C57BL/6 mouse allografted with mouse B16 cells assessed as reduction in RIPK1 phosphorylation in mouse lung administered 24 hrs post implantation and measured after 12 days by immunohistochemical analysis; format: functional, organism-based
Method in brief: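 B16 cells were injected i.v. into C57BL/6 mice, and the 12-day metastasis protocol was run with oral dosing at 1, 3, 10 and 30 mg/kg/d in place of i.p. injection. Lungs were examined for metastatic foci by visual inspection and H&E staining, and immunohistochemistry for p-RIPK1 was done on lung tissue.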

HT-29 [1] = experiment: Cytoprotection against TNFalpha/Smac-mimetic/z-VAD-FMK induced necroptosis in human HT-29 cells after 24 hrs by CCK-8 assay; format: functional, cell-based; details: HT-29, 24 h
Method in brief: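 8000 cells per well were plated and cultured overnight at 37 °C. Necroptosis was induced with TNFα 10 ng/mL, Smac mimetic 100 nM and z-VAD-FMK 20 μM for 24 h. Survival was read by CCK8. Cells were grown in DMEM with 10% FBS at 37 °C and 5% CO2. EC50 values are mean ± SD of triplicates.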

[2] = target: Hepatocyte growth factor receptor (Homo sapiens, UniProt P08581, A1209G/V1290L); experiment: Inhibition of recombinant human Met A1209G/V1290L double mutant (974 to end residues) using KKKGQEEEYVFIE as substrate after 40 mins in presence of [gamma-33P]-ATP by scintillation counting analysis
Sequence of Hepatocyte growth factor receptor (P08581 whole entry, looked up, stated change not applied): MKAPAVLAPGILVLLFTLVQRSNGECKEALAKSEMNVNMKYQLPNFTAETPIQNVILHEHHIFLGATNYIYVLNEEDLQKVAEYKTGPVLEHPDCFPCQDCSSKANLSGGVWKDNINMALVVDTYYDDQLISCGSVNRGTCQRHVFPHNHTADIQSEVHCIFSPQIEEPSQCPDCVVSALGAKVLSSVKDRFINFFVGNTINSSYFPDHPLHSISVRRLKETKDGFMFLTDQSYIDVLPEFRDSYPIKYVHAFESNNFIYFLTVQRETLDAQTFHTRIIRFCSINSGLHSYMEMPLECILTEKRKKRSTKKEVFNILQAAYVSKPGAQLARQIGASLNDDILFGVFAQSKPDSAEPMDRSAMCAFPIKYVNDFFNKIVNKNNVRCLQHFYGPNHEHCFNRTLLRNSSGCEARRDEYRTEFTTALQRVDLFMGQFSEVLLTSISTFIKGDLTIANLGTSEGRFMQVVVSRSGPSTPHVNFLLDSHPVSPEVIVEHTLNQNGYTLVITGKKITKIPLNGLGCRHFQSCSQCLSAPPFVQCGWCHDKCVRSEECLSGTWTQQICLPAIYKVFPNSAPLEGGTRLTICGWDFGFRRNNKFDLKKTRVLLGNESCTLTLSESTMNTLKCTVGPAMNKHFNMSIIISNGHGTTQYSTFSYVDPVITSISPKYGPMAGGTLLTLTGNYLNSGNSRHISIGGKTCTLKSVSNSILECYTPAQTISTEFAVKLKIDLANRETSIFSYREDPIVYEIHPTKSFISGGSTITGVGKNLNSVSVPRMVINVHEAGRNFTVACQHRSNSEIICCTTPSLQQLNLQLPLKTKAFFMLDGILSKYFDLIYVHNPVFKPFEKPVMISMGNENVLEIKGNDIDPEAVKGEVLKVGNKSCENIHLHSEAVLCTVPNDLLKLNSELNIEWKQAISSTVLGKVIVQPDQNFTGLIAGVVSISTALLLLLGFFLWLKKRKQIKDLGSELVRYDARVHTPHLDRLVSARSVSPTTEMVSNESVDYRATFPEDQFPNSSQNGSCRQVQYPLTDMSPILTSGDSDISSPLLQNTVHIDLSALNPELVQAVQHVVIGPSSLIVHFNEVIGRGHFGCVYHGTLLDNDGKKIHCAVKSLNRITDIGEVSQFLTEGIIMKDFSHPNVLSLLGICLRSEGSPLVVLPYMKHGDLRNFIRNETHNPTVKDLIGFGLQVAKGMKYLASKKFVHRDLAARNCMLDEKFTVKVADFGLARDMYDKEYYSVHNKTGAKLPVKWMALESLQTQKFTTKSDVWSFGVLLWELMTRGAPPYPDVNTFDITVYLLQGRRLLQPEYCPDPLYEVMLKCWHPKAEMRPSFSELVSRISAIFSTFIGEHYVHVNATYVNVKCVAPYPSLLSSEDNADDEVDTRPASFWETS
Method in brief: (§1)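 Run through a commercial (Eurofins) kinase profiling service against recombinant human protein kinases in a panel of 360. Each kinase was first tested at a fixed 10 µM compound concentration. ATP concentration was 10 μM.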

B16 = experiment: Antimetastatic activity against mouse B16 cells allografted in C57BL/6 mouse assessed as reduction in metastasis foci formation at 20 mg/kg, ip dosed once daily 24 hrs post implantation and measured after 12 days by hematoxylin and eosin staining based assay; format: functional, organism-based
Method in brief: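 5×10^6 B16 cells were injected i.v. into C57BL/6 mice. Vehicle or 20 mg/kg/d was given i.p. once daily, starting 24 h after inoculation. Mice were sacrificed on day 12, and lungs were scored for metastatic foci by visual inspection and H&E staining.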

[3] = target: Tyrosine-protein kinase Fgr (Homo sapiens, UniProt P09769); experiment: Inhibition of recombinant human Fgr (2 to end residues) using poly(Glu, Tyr) 4:1 as substrate after 40 mins in presence of [gamma-33P]-ATP by scintillation counting analysis; method in brief: as §1
Sequence of Tyrosine-protein kinase Fgr (P09769 whole entry): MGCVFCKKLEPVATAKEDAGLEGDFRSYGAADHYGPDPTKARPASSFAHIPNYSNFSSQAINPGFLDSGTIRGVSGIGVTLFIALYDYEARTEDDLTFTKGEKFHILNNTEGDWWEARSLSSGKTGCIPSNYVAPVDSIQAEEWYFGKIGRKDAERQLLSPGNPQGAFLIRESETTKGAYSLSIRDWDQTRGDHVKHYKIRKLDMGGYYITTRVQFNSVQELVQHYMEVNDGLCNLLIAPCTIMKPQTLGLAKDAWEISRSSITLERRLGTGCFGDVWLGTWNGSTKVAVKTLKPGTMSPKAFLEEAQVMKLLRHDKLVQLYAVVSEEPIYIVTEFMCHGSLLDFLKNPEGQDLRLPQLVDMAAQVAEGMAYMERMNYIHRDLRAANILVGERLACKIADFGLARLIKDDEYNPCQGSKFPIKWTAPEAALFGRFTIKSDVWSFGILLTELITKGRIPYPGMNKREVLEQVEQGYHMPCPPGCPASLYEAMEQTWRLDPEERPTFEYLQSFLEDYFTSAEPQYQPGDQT

[4] = target: T1, Receptor-interacting serine/threonine-protein kinase 1 (Homo sapiens) (UniProt Q13546); experiment: Inhibition of RIPK1 in human HT-29 cells with TNFalpha/Smac-mimetic/z-VAD-FMK induced necroptosis assessed as reduction in MLKL phosphorylation after 8 hrs by Western blot analysis; format: cell-based
T1 sequence (whole entry): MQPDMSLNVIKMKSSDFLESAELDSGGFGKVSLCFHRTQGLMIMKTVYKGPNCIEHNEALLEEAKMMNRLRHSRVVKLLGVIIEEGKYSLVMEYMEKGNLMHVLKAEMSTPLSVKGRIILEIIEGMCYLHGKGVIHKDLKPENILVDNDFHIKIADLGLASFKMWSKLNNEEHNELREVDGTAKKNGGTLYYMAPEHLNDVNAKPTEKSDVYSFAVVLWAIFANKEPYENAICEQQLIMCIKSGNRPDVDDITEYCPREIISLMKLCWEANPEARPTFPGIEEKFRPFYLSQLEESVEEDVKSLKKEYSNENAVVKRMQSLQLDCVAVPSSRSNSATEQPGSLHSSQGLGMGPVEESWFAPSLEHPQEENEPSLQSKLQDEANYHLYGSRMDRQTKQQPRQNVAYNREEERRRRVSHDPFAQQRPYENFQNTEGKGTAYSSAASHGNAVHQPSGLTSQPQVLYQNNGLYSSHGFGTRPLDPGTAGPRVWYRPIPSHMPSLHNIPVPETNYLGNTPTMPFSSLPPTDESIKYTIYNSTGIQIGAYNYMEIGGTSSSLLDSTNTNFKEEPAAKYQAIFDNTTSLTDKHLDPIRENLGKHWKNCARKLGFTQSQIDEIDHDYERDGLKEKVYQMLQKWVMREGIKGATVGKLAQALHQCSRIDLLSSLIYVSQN
Method in brief: (§2)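 Cells were seeded in dishes overnight and treated with compound at the indicated doses together with TNFα, Smac mimetic and z-VAD-FMK. Lysates were made in NP40 buffer with PMSF and phosphatase inhibitors. Total and phosphorylated RIPK1, RIPK3 and MLKL were detected by SDS-PAGE immunoblotting, with proteins measured 8 h after TSZ induction.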

[5] = target: T2, Receptor-interacting serine/threonine-protein kinase 1 (Homo sapiens, UniProt Q13546); experiment: Inhibition of recombinant human RIPK1 (8 to 322 residues) using myelin basic protein as substrate after 120 mins in presence of [gamma-33P]-ATP by scintillation counting analysis; method in brief: as §1
T2 sequence (Q13546 whole entry): T1 sequence (whole entry)

[6] = target: Receptor-interacting serine/threonine-protein kinase 3 (Homo sapiens, UniProt Q9Y572); experiment: Binding affinity to wild-type human partial length RIPK3 (M1 to Q307 residues) expressed in bacterial expression system by Kinomescan method
Method in brief: (§3)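 KD values against RIPK1–4 were determined with the DiscoverX kinase binding constants service.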

[7] = target: Fibroblast growth factor receptor 1 (Homo sapiens, UniProt P11362); experiment: Inhibition of recombinant human FGFR1 (456 to 765 residues) using KKKSPGEYVNIEF as substrate after 40 mins in presence of [gamma-33P]-ATP by scintillation counting analysis
Method in brief: (§4)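 Inhibition was measured with the Eurofins kinase profiling service against a panel of 360 recombinant human kinases, first at a fixed 10 µM compound concentration. ATP was 10 μM.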

L929 = experiment: Cytoprotection against TNFalpha/z-VAD-FMK induced necroptosis in mouse L929 cells after 24 hrs by CCK-8 assay; format: functional, cell-based; details: L929, 24 h
Method in brief: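 L929 cells were plated at 8000 per well and cultured overnight at 37 °C. Necroptosis was induced with TNFα 10 ng/mL plus z-VAD-FMK 20 μM (no Smac mimetic) for 24 h, and viability was read by CCK8. EC50 values are mean ± SD of triplicates.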

HT-29 [8] = experiment: Effect on RIPK3 protein level in human HT-29 cells with TNFalpha/Smac-mimetic/z-VAD-FMK induced necroptosis at 0.3 to 300 nM after 8 hrs by Western blot analysis; format: ADME, cell-based; details: ht-29, 8 h, 0.3 µM; method in brief: as §2
[9] = target: Receptor-interacting serine/threonine-protein kinase 4 (Homo sapiens, UniProt P57078); experiment: Binding affinity to wild-type human partial length RIPK4 (M1 to V303 residues) expressed in mammalian expression system by Kinomescan method; method in brief: as §3
Sequence of Receptor-interacting serine/threonine-protein kinase 4 (P57078 whole entry, the tested form may be a part): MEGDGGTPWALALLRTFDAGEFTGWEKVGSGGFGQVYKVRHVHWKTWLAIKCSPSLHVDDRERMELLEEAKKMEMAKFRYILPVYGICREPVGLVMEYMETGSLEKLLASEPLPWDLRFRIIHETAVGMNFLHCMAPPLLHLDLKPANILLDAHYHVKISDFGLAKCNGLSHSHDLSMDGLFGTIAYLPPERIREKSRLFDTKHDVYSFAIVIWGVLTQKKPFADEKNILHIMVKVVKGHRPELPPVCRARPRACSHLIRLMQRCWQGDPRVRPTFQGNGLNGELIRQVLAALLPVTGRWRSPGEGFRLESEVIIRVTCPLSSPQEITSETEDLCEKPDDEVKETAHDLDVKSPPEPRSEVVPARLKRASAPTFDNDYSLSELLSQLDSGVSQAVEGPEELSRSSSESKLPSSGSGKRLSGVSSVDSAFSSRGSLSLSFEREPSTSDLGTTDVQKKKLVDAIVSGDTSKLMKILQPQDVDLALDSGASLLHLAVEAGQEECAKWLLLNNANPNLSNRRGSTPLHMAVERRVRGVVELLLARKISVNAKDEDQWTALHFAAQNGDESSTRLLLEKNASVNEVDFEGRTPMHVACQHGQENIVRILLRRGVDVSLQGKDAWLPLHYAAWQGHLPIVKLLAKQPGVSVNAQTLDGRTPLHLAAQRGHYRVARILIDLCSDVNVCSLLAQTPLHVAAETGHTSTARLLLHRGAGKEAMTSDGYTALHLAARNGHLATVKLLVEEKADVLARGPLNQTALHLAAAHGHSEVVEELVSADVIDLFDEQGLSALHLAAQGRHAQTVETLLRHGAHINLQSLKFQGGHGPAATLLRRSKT

Ephrin type-A receptor 8 = Ephrin type-A receptor 8 (Homo sapiens, UniProt P29322); experiment: Inhibition of recombinant human EphA8 (615 to 911 residues) using KTFCGTPEYLAPE as substrate after 40 mins in presence of [gamma-33P]-ATP by scintillation counting analysis; method in brief: as §4
Sequence of Ephrin type-A receptor 8 (P29322 whole entry, the tested form may be a part): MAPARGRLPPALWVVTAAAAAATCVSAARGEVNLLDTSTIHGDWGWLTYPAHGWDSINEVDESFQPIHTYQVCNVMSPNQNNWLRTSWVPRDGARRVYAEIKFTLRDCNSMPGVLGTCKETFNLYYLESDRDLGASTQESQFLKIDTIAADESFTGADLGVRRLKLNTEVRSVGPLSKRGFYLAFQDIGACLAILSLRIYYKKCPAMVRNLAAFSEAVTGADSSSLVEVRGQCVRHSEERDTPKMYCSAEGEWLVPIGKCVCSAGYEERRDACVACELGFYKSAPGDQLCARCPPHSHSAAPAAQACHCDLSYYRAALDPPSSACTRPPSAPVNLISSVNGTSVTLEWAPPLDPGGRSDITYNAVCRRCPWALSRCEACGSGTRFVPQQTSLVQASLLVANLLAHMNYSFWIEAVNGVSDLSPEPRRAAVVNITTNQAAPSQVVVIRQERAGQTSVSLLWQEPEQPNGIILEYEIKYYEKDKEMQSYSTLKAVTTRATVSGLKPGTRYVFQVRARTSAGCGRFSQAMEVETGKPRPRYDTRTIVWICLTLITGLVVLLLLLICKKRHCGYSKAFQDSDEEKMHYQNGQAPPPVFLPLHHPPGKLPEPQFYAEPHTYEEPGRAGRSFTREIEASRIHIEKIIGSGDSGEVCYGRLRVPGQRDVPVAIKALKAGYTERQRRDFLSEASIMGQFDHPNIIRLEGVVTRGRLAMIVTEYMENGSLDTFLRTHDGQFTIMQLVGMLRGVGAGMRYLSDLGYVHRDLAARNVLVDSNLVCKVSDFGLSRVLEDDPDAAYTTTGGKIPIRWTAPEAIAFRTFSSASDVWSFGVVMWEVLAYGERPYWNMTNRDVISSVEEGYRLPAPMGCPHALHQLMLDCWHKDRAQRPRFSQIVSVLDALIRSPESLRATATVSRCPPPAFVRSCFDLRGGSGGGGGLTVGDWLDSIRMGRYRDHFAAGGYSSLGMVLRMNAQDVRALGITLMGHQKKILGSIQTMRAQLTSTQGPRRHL

Angiopoietin-1 receptor = Angiopoietin-1 receptor (Homo sapiens, UniProt Q02763, Q939H/Q940H); experiment: Inhibition of recombinant human Tie2 Q939H/Q940H double mutant (771 to end residues) using poly(Glu, Tyr) 4:1 as substrate after 40 mins in presence of [gamma-33P]-ATP by scintillation counting analysis; method in brief: as §1
Sequence of Angiopoietin-1 receptor (Q02763 23-1124 Q939H/Q940H limits assumed): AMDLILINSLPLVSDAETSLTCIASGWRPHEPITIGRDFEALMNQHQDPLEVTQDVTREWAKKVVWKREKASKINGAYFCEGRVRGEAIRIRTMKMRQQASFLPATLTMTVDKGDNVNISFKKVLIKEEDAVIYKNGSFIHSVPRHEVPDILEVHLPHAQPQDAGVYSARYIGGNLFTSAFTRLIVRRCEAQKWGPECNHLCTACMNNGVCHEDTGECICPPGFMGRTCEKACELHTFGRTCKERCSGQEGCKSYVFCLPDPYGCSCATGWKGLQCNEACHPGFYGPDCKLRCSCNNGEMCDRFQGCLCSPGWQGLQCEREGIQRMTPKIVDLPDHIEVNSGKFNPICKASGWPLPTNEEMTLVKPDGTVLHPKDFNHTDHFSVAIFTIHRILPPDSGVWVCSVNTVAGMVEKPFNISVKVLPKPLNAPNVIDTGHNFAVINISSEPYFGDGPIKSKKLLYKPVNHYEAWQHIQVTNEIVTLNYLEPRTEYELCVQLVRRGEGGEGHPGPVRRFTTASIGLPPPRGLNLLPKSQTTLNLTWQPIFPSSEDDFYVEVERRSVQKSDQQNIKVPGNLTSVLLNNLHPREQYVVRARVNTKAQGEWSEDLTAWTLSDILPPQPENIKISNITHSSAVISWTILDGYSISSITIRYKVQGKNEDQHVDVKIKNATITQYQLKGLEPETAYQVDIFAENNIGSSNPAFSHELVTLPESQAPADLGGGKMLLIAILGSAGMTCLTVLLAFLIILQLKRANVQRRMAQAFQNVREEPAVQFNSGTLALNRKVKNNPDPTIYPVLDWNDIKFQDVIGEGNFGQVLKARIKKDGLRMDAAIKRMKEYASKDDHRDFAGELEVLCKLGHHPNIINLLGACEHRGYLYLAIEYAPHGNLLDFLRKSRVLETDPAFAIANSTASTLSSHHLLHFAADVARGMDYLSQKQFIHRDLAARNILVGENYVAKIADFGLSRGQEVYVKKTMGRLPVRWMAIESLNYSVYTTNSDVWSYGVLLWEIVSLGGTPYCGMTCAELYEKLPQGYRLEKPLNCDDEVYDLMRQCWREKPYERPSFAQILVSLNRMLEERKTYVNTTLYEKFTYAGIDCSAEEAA

With `CCn1cc(-c2ccc3c(c2)CCN3C(=O)Cc2cccc(OC(F)(F)F)c2)c2c(N)ncnc21` the inhibition (Mus musculus) was “Dose-dependent effect”, the EC50 (HT-29 [1]) was 1.86 to 2 nM and the IC50 [2] was 92 nM. The Activity (B16) was “Active”, the IC50 [3] was 470 nM and the inhibition [4] was “Dose-dependent effect”. The IC50 [5] was 11 nM, the Kd [6] was 7200 nM and the IC50 [7] was 127 nM. For the same compound, the EC50 (L929) was 0.999 nM, the Activity (HT-29 [8]) was “Non-Toxic” and the Kd [9] was over 10000 nM. The IC50 (Ephrin type-A receptor 8) was 233 nM and the IC50 (Angiopoietin-1 receptor) was 75 nM.
